# From ChEMBL document CHEMBL3994579, “Synthesis and antibacterial activity of novel 3-O-descladinosylazithromycin derivatives” (2017)
# Legend:
# Format in all cases: functional
# Staphylococcus aureus [1] = assay: Antibacterial activity against erythromycin-susceptible Staphylococcus aureus ATCC 25923 by broth microdilution method
# How it was run: (§1)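 MICs were determined in vitro by broth microdilution following the NCCL-recommended method. Azithromycin and clarithromycin were run alongside as reference antibiotics on the same strain panel.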
# Escherichia coli = assay: Antibacterial activity against penicillin-susceptible Escherichia coli ATCC 25922 by broth microdilution method; how it was run: as §1
# Streptococcus pyogenes [2] = assay: Antibacterial activity against erythromycin-susceptible Streptococcus pyogenes clinical isolate by broth microdilution method; how it was run: as §1
# Pseudomonas aeruginosa = assay: Antibacterial activity against penicillin-susceptible Pseudomonas aeruginosa ATCC 27853 by broth microdilution method; how it was run: as §1
# Bacillus subtilis = assay: Antibacterial activity against erythromycin/penicillin-susceptible Bacillus subtilis ATCC 9372 by broth microdilution method; how it was run: as §1
# [3] = test system: Staphylococcus epidermidis; assay: Antibacterial activity against penicillin-resistant Staphylococcus epidermidis clinical isolate by broth microdilution method
# How it was run: (§2)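 Broth microdilution per NCCL recommendation, read as minimal inhibitory concentration, run alongside azithromycin and clarithromycin references. Strains: S. pneumoniae B1 (erythromycin-resistant, ermB), A22072 (erythromycin-resistant, mefA), AB11 (erythromycin-resistant, erm and mef); S. aureus ATCC29213 ([…]); S. epidermidis clinical isolate (penicillin-resistant, not characterized).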
# Staphylococcus aureus [4] = assay: Antibacterial activity against […] Staphylococcus aureus ATCC 29213 by broth microdilution method; how it was run: as §2
# Streptococcus pneumoniae [5] = assay: Antibacterial activity against erythromycin-resistant Streptococcus pneumoniae B1 expressing ermB gene by broth microdilution method; how it was run: as §2
# Streptococcus pneumoniae [6] = assay: Antibacterial activity against erythromycin-resistant Streptococcus pneumoniae A22072 expressing mefA gene by broth microdilution method; how it was run: as §2
# Streptococcus pneumoniae [7] = assay: Antibacterial activity against erythromycin-resistant Streptococcus pneumoniae AB11 expressing ermB/mefA genes by broth microdilution method; how it was run: as §2
# Streptococcus pyogenes [8] = assay: Antibacterial activity against erythromycin-resistant Streptococcus pyogenes R1 clinical isolate by broth microdilution method
Structure (SMILES),MIC (Staphylococcus aureus [1]) [µg/mL],MIC (Escherichia coli) [µg/mL],MIC (Streptococcus pyogenes [2]) [µg/mL],MIC (Pseudomonas aeruginosa) [µg/mL],MIC (Bacillus subtilis) [µg/mL],MIC [3] [µg/mL],MIC (Staphylococcus aureus [4]) [µg/mL],MIC (Streptococcus pneumoniae [5]) [µg/mL],MIC (Streptococcus pneumoniae [6]) [µg/mL],MIC (Streptococcus pneumoniae [7]) [µg/mL],MIC (Streptococcus pyogenes [8]) [µg/mL]
CC[C@H]1OC(=O)[C@H](C)[C@@H](O)[C@H](C)[C@@H](O[C@@H]2O[C@H](C)C[C@H](N(C)C)[C@H]2OC(=O)Nc2ccccc2)[C@](C)(O)C[C@@H](C)CN(C)[C@H](C)[C@H]2OC(=O)O[C@@]21C,32,64,0.5,32,32,32,128,128,8,8,128
CCCCc1ccc(NC(=O)O[C@H]2[C@H](O[C@@H]3[C@@H](C)[C@H](O)[C@@H](C)C(=O)O[C@H](CC)[C@@]4(C)OC(=O)O[C@@H]4[C@@H](C)N(C)C[C@H](C)C[C@@]3(C)O)O[C@H](C)C[C@@H]2N(C)C)cc1,32,128,8,128,128,64,128,256,64,32,64
CC[C@H]1OC(=O)[C@H](C)[C@@H](OC(=O)Nc2ccccc2Cl)[C@H](C)[C@@H](O[C@@H]2O[C@H](C)C[C@H](N(C)C)[C@H]2O)[C@](C)(O)C[C@@H](C)CN(C)[C@H](C)[C@H]2OC(=O)O[C@@]21C,8,128,0.125,128,8,64,64,64,1,4,128
CC[C@H]1OC(=O)[C@H](C)[C@@H](OC(=O)Nc2ccccc2)[C@H](C)[C@@H](O[C@@H]2O[C@H](C)C[C@H](N(C)C)[C@H]2O)[C@](C)(O)C[C@@H](C)CN(C)[C@H](C)[C@@H](OC(=O)NCc2ccccc2)[C@]1(C)O,32,64,2,64,8,32,128,128,16,2,64
CC[C@H]1OC(=O)[C@H](C)[C@@H](OC(=O)Nc2cccc(C(F)(F)F)c2)[C@H](C)[C@@H](O[C@@H]2O[C@H](C)C[C@H](N(C)C)[C@H]2O)[C@](C)(O)C[C@@H](C)CN(C)[C@H](C)[C@H]2OC(=O)O[C@@]21C,16,128,1,128,64,0.5,128,32,8,8,64
CC[C@H]1OC(=O)[C@H](C)[C@@H](OC(=O)n2ccnc2)[C@H](C)[C@@H](O[C@@H]2O[C@H](C)C[C@H](N(C)C)[C@H]2OC(C)=O)[C@](C)(O)C[C@@H](C)CN(C)[C@H](C)[C@H]2OC(=O)O[C@@]21C,128,32,8,128,128,128,128,256,16,256,56
CC[C@H]1OC(=O)[C@H](C)[C@@H](OC(=O)Nc2ccccc2)[C@H](C)[C@@H](O[C@@H]2O[C@H](C)C[C@H](N(C)C)[C@H]2OC(C)=O)[C@](C)(O)C[C@@H](C)CN(C)[C@H](C)[C@H]2OC(=O)O[C@@]21C,32,32,0.25,64,32,16,128,128,4,64,128
CC[C@H]1OC(=O)[C@H](C)[C@@H](O)[C@H](C)[C@@H](O[C@@H]2O[C@H](C)C[C@H](N(C)C)[C@H]2OC(=O)Nc2cccc(Cl)c2)[C@](C)(O)C[C@@H](C)CN(C)[C@H](C)[C@H]2OC(=O)O[C@@]21C,16,32,1,64,8,32,128,64,8,32,64
CC[C@H]1OC(=O)[C@H](C)[C@@H](O)[C@H](C)[C@@H](O[C@@H]2O[C@H](C)C[C@H](N(C)C)[C@H]2OC(=O)n2ccnc2)[C@](C)(O)C[C@@H](C)CN(C)[C@H](C)[C@H]2OC(=O)O[C@@]21C,64,64,8,64,128,32,128,256,128,32,256
CC[C@H]1OC(=O)[C@H](C)[C@@H](OC(=O)Nc2cccc(C)c2)[C@H](C)[C@@H](O[C@@H]2O[C@H](C)C[C@H](N(C)C)[C@H]2O)[C@](C)(O)C[C@@H](C)CN(C)[C@H](C)[C@@H](OC(=O)NCc2ccc(OC)cc2)[C@]1(C)O,16,128,1,128,16,32,128,128,8,16,128
CC[C@H]1OC(=O)[C@H](C)[C@@H](OC(=O)Nc2cccc(OC)c2)[C@H](C)[C@@H](O[C@@H]2O[C@H](C)C[C@H](N(C)C)[C@H]2O)[C@](C)(O)C[C@@H](C)CN(C)[C@H](C)[C@H]2OC(=O)O[C@@]21C,16,64,2,64,16,32,64,64,16,16,64
CC[C@H]1OC(=O)[C@H](C)[C@@H](OC(=O)Nc2cccc(OC)c2)[C@H](C)[C@@H](O[C@@H]2O[C@H](C)C[C@H](N(C)C)[C@H]2OC(C)=O)[C@](C)(O)C[C@@H](C)CN(C)[C@H](C)[C@H]2OC(=O)O[C@@]21C,32,64,2,64,16,32,64,128,16,32,128
CC[C@H]1OC(=O)[C@H](C)[C@@H](OC(=O)Nc2ccccc2F)[C@H](C)[C@@H](O[C@@H]2O[C@H](C)C[C@H](N(C)C)[C@H]2O)[C@](C)(O)C[C@@H](C)CN(C)[C@H](C)[C@H]2OC(=O)O[C@@]21C,8,64,0.5,64,32,4,64,64,16,16,64
CC[C@H]1OC(=O)[C@H](C)[C@@H](OC(=O)Nc2cccc(C)c2)[C@H](C)[C@@H](O[C@@H]2O[C@H](C)C[C@H](N(C)C)[C@H]2O)[C@](C)(O)C[C@@H](C)CN(C)[C@H](C)[C@H]2OC(=O)O[C@@]21C,2,64,1,64,8,4,64,64,8,16,32
